Experimental data from different studies.
Protocols differ between the studies behind these lines.
CSF1R: Macrophage colony-stimulating factor 1 receptor (CSF1R, Homo sapiens, UniProt P07333)
CSF1R autoinhibited: Macrophage colony-stimulating factor 1 receptor, autoinhibited (CSF1R, Homo sapiens, UniProt P07333)

C[C@@H]1CCN(c2nccc(-c3cnn4ncccc34)n2)C1 — remaining binding (CSF1R; binding; 1 µM): 100%
CCS(=O)(=O)c1cc2cc(C[C@@](O)(CC(C)(C)c3ccc(F)cc3C(N)=O)C(F)(F)F)[nH]c2cn1 — remaining binding (CSF1R; cell-free assay, competition with immobilised ligand; 1 µM): 100%
c1cncc(-c2cccc(Nc3nccc(NC4CCCCC4)n3)c2)c1 — remaining binding (CSF1R; binding, competition with immobilised ligand; 10 µM): 0.15%
c1cnn2ncc(-c3ccnc(N4CCC45COC5)n3)c2c1 — remaining binding (CSF1R; binding; 1 µM): 100%
CN([C@@H]1CCc2c(CC(=O)O)c3cc(S(C)(=O)=O)ccc3n2C1)S(=O)(=O)c1ccc(F)cc1 — remaining binding (CSF1R autoinhibited; cell-free assay, competition with immobilised ligand; 1 µM): 93%
O=C(NCC1CCOCC1)c1n[nH]cc1NC(=O)c1c(F)cccc1F — remaining binding (CSF1R; binding, competition with immobilised ligand; 1 µM): 100%
CNC(=O)[C@@H]1CC[C@@H](n2c(-c3ccc4cnccc4c3)nc3ccc(C(=O)NCc4cccc(C(N)=O)c4)cc32)C1 — remaining binding (CSF1R; binding, competition with immobilised ligand; 1 µM): 100%
O=C(NCCCN1CCOCC1)c1ccc(Nc2ncc(Cl)c(-c3ccc(Cl)s3)n2)cc1 — remaining binding (CSF1R; binding, competition with immobilised ligand; 1 µM): 15%
CN(CCCC(F)(F)F)c1nccc(-c2cnn3ncccc23)n1 — remaining binding (CSF1R autoinhibited; binding; 1 µM): 100%
C[C@@H](c1ccc(-n2cnc3c(N)ncnc32)cc1)N1CCc2nn(C)c(Cc3ccccc3)c2C1=O — remaining binding (CSF1R; binding, competition with immobilised ligand; 0.1 µM): 100%
CN(C)c1ncc(F)c(-c2cnn3ncccc23)n1 — remaining binding (CSF1R autoinhibited; binding; 1 µM): 69%
CCOC(=O)c1cc2cc(-c3cc(C(=O)NCc4ccc(C(=O)O)cc4)nn3C)ccc2[nH]1 — remaining binding (CSF1R autoinhibited; cell-free assay, competition with immobilised ligand; 0.1 µM): 94%
FC(F)(F)Oc1cccc(-c2cnc3ccc(-c4ccncc4)nn23)c1 — remaining binding (CSF1R; cell-free assay, competition with immobilised ligand; 5 µM): 59%
CO[C@@H](C)c1c(Nc2ccc([C@@H](N(C)C(=O)C3CCS(=O)(=O)CC3)C(F)(F)F)cc2)cnc2cc(Cl)nn12 — remaining binding (CSF1R; cell-free assay, competition with immobilised ligand; 1 µM): 72%
COc1ccnn2ncc(-c3ccnc(N(C)C)n3)c12 — remaining binding (CSF1R autoinhibited; binding; 1 µM): 91%
CS(=O)(=O)N1CCCC(NC(=O)[C@H](CCC2CCCCC2)NC(=O)c2ccc(CNC(=O)c3cnc4ccccn34)cc2)C1 (stereo partly shown) — remaining binding (CSF1R autoinhibited; cell-free assay, competition with immobilised ligand; 0.1 µM): 100%
Cc1cnc(Nc2ccc(C(=O)N3CCC(N4CCCC4)CC3)cc2)nc1-c1cc2ccccc2s1 — remaining binding (CSF1R; binding, competition with immobilised ligand; 1 µM): 12%
CCC(=O)N[C@H]1CC[C@@H](C(=O)N(C)c2ccc(-c3nc4ccccc4o3)cc2)C1 — remaining binding (CSF1R autoinhibited; cell-free assay, competition with immobilised ligand; 1 µM): 56%
C=CC(=O)N1CCC(C(=O)NCC(=O)N2CCN(c3nc(-c4cnc(N)nc4C(F)F)nc(N4CCOCC4)n3)CC2)CC1 — remaining binding (CSF1R autoinhibited; binding, competition with immobilised ligand; 1 µM): 20%
